Experimental data from different studies.
Protocols differ between the studies behind these lines.
Target: Mitogen-activated protein kinase kinase kinase 9 (MAP3K9, Homo sapiens, UniProt P80192)

Structure (SMILES)	assay	setting	endpoint	result
C#Cc1n[nH]c2c(-c3cn([C@@H](C)c4ccccn4)c(=O)[nH]c3=O)cc(F)cc12	enzyme activity, inhibitor	0.1 µM	inhibition	8%
Cc1nn(C)cc1-c1nc2c(N3CCN(Cc4ccc(Cl)cc4)CC3)c(Cl)cnc2[nH]1	binding, competition with immobilised ligand	1 µM	remaining binding	15%
Cn1cc(-c2cccc(N3CCc4c(sc5c4CC(C)(C)C5)C3=O)c2CO)cc(Nc2ccncn2)c1=O	enzyme activity, inhibitor	1 µM	inhibition	-3%
O=c1[nH]c2ccccc2n1C1CCN(Cc2ccc(-c3[nH]c4cc5ncnc5cc4nc3-c3ccccc3)cc2)CC1	cell-free assay	0.5 µM	remaining signal	93.9%
COc1ncccc1-c1cnn2ccc(N3CCN(C(=O)OC(C)C)CC3)nc12	binding, competition with immobilised ligand	1 µM	remaining binding	100%
CC(C)(C)c1cc(C=C(C#N)C#N)cc(Br)c1O	enzyme activity, inhibitor	0.5 µM	remaining activity	90.2%
Cn1cncc1[C@](O)(COc1ccc(C#N)cc1-c1ccc(OC(F)(F)F)cc1)c1ccc(C#N)cc1	cell-free assay, competition with immobilised ligand	1 µM	remaining binding	81%
COc1cc(Nc2ncc(F)c(Nc3ccc4c(n3)NC(=O)C(C)(C)O4)n2)cc(OC)c1OC	binding, competition with immobilised ligand	10 µM	inhibition	99%
N#CC1(c2ccccn2)CCN(Cc2cc(C(=O)O)c(=O)n3ccccc23)CC1	cell-free assay, competition with immobilised ligand	1 µM	remaining binding	92%
Cn1cc(-c2cc(F)cc(N3CCn4c(cc5c4CCCC5)C3=O)c2CO)cc(Nc2ccc(N3CCN(C4COC4)CC3)cn2)c1=O	enzyme activity, inhibitor	0.1 µM	inhibition	4%
C#Cc1n[nH]c2c(-c3cn([C@@H](C)c4ccccc4)c(=O)[nH]c3=O)cc(F)cc12	enzyme activity, inhibitor	0.1 µM	inhibition	11%
Nc1ncc(-c2nc(N3CCOCC3)nc(N3CCOCC3)n2)c(C(F)F)n1	binding, competition with immobilised ligand	10 µM	remaining binding	42%
